Converted amounts (≈) assume the structure as drawn.
Legend:
P388 [1] = assay: Antitumor activity against mouse P388 cells allografted in female CDF1 mouse assessed as disease cures by measuring 30-days host survival at 200 mg/kg, ip administered daily for 9 days as Klucel suspension starting 24 hrs after tumor inoculation relative to control; type: functional; settings: route intraperitoneal
Summary of the method: (§1)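 P388 leukemia given as an ascitic fluid cell inoculum, ip, to mice of the strain and sex in each line. Nine daily ip doses were given in a Klucel (hydroxypropylcellulose) suspension, starting 24 h after inoculation. Read-out is median survival time as %T/C, with >125 taken as significant; a "cure" means 30-day survival.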

Mus musculus [2] = assay: Toxicity in female BDF1 mouse allografted with mouse L1210 cells assessed as animal survival at 50 mg/kg, ip administered daily for 9 days as Klucel suspension starting 24 hrs after tumor inoculation measured on fifth day; type: organism-based; set-up: dose 50 mg/kg, route intraperitoneal; settings: in vivo
Summary of the method: (§2)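 L1210 leukemia passaged as ascitic fluid and inoculated ip. Test agent given ip as a Klucel (hydroxypropylcellulose) suspension, nine daily doses starting 24 h after tumor inoculation. Acute toxicity read as toxicity-day survivors per group (out of 6), recorded on day 5. Animal weight difference T − C was also recorded. Follows NCI screening protocols.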

P388 [3] = assay: Antitumor activity against mouse P388 cells allografted in female CDF1 mouse assessed as change in body weight at 200 mg/kg, ip administered daily for 9 days as Klucel suspension starting 24 hrs after tumor inoculation; type: functional; settings: route intraperitoneal
Summary of the method: (§3)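 Ascitic fluid carrying P388 cells was inoculated ip. Compound was given ip in nine daily doses, starting 24 h after inoculation, in Klucel (hydroxypropylcellulose) suspension or in saline with Tween-80. Body-weight difference (treated minus control) was recorded on day 5. Survival was scored as %T/C of median survival time, and 30-day survival counted as cure.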

P388 [4] = assay: Antitumor activity against mouse P388 cells allografted in female CDF1 mouse assessed as disease cures by measuring 30-days host survival at 50 mg/kg, ip administered daily for 9 days as Klucel suspension starting 24 hrs after tumor inoculation relative to control; type: functional; settings: route intraperitoneal; summary of the method: as §1
Mus musculus [5] = assay: Toxicity in female BDF1 mouse allografted with mouse L1210 cells assessed as animal survival at 100 mg/kg, ip administered daily for 9 days as Klucel suspension starting 24 hrs after tumor inoculation measured on fifth day; type: organism-based; set-up: dose 100 mg/kg, route intraperitoneal; settings: in vivo
Summary of the method: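 Female BDF1 mice bearing ip ascitic L1210 inoculum got nine daily ip doses in a Klucel suspension, starting 24 h after tumor inoculation. Toxicity was scored as toxicity-day survivors out of the group, recorded on the fifth day. Animal weight difference (T − C) was also tabulated.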

L1210 [6] = assay: Antileukemic activity against mouse L1210 cells allografted in female BDF1 mouse assessed as change in body weight at 100 mg/kg, ip administered daily for 9 days as Klucel suspension starting 24 hrs after tumor inoculation; type: functional; settings: route intraperitoneal
Summary of the method: (§4)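 Ascitic fluid carrying L1210 cells was inoculated ip. Compound was given ip as a Klucel (hydroxypropylcellulose) suspension in nine daily doses, starting 24 h after inoculation. Body-weight difference (treated minus control) was recorded on day 5. Survival was scored as %T/C of mean survival time.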

P388 [7] = assay: Antitumor activity against mouse P388 cells allografted in female CDF1 mouse assessed as change in body weight at 100 mg/kg, ip administered daily for 9 days as Klucel suspension starting 24 hrs after tumor inoculation; type: functional; settings: route intraperitoneal; summary of the method: as §3
Mus musculus [8] = assay: Toxicity in female CDF1 mouse allografted with mouse P388 cells assessed as animal survival at 50 mg/kg, ip administered daily for 9 days as Klucel suspension starting 24 hrs after tumor inoculation; type: organism-based; set-up: dose 50 mg/kg, route intraperitoneal; settings: in vivo
Summary of the method: (§5)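 P-388 leukemia ascitic fluid inoculated ip. Compound given ip as a suspension in Klucel (hydroxypropylcellulose), once daily for nine doses beginning 24 h post-inoculation. Acute toxicity assessed as toxicity-day survivors per group. Survival was followed up to 30 days, with 30-day survival counted as "cure". Follows NCI screening protocols.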

[9] = Cytotoxicity against human 9KB cells treated as ethanol solution; type: functional; settings: read-out: ED50 (the source's name)
Summary of the method: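 Compound applied as an ethanol solution; activity read out as ED50 under the general screening protocol.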

P388 [10] = assay: Antitumor activity against mouse P388 cells allografted in female CDF1 mouse assessed as change in body weight at 50 mg/kg, ip administered daily for 9 days as Klucel suspension starting 24 hrs after tumor inoculation; type: functional; settings: route intraperitoneal; summary of the method: as §3
Mus musculus [11] = assay: Toxicity in female BDF1 mouse allografted with mouse L1210 cells assessed as animal survival at 200 mg/kg, ip administered daily for 9 days as Klucel suspension starting 24 hrs after tumor inoculation measured on fifth day; type: organism-based; set-up: dose 200 mg/kg, route intraperitoneal; settings: in vivo; summary of the method: as §2
L1210 [12] = assay: Antileukemic activity against mouse L1210 cells allografted in female BDF1 mouse assessed as host mean survival time at 100 mg/kg, ip administered daily for 9 days as Klucel suspension starting 24 hrs after tumor inoculation relative to control; type: functional; settings: route intraperitoneal
Summary of the method: (§6)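 L1210 leukemia given as an ascitic fluid cell inoculum, ip, to mice of the strain and sex in each line. Test material was given ip for nine daily doses starting 24 h after inoculation, in a Klucel (hydroxypropylcellulose) suspension. Read-out is mean survival time as %T/C versus controls, with >125 taken as significant.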

L1210 [13] = assay: Antileukemic activity against mouse L1210 cells allografted in female BDF1 mouse assessed as change in body weight at 50 mg/kg, ip administered daily for 9 days as Klucel suspension starting 24 hrs after tumor inoculation; type: functional; settings: route intraperitoneal; summary of the method: as §4
P388 [14] = assay: Antitumor activity against mouse P388 cells allografted in female CDF1 mouse assessed as disease cures by measuring 30-days host survival at 100 mg/kg, ip administered daily for 9 days as Klucel suspension starting 24 hrs after tumor inoculation relative to control; type: functional; settings: route intraperitoneal; summary of the method: as §1
L1210 [15] = assay: Antileukemic activity against mouse L1210 cells allografted in female BDF1 mouse assessed as host mean survival time at 50 mg/kg, ip administered daily for 9 days as Klucel suspension starting 24 hrs after tumor inoculation relative to control; type: functional; settings: route intraperitoneal; summary of the method: as §6
L1210 [16] = assay: Antileukemic activity against mouse L1210 cells allografted in female BDF1 mouse assessed as change in body weight at 200 mg/kg, ip administered daily for 9 days as Klucel suspension starting 24 hrs after tumor inoculation; type: functional; settings: route intraperitoneal; summary of the method: as §4
Mus musculus [17] = assay: Toxicity in female CDF1 mouse allografted with mouse P388 cells assessed as animal survival at 200 mg/kg, ip administered daily for 9 days as Klucel suspension starting 24 hrs after tumor inoculation; type: organism-based; set-up: dose 200 mg/kg, route intraperitoneal; settings: in vivo; summary of the method: as §5
Mus musculus [18] = assay: Toxicity in female CDF1 mouse allografted with mouse P388 cells assessed as animal survival at 100 mg/kg, ip administered daily for 9 days as Klucel suspension starting 24 hrs after tumor inoculation; type: organism-based; set-up: dose 100 mg/kg, route intraperitoneal; settings: in vivo; summary of the method: as §5
P388 [19] = assay: Antitumor activity against mouse P388 cells allografted in female BDF1 mouse assessed as change in body weight at 25 mg/kg, ip administered daily for 9 days as Klucel suspension starting 24 hrs after tumor inoculation; type: functional; settings: route intraperitoneal; summary of the method: as §3
P388 [20] = assay: Antitumor activity against mouse P388 cells allografted in female BDF1 mouse assessed as change in body weight at 12.5 mg/kg, ip administered daily for 9 days as Klucel suspension starting 24 hrs after tumor inoculation; type: functional; settings: route intraperitoneal; summary of the method: as §3
L1210 [21] = assay: Antileukemic activity against mouse L1210 cells allografted in female BDF1 mouse assessed as host mean survival time at 200 mg/kg, ip administered daily for 9 days as Klucel suspension starting 24 hrs after tumor inoculation relative to control; type: functional; settings: route intraperitoneal; summary of the method: as §6
Mus musculus [22] = assay: Toxicity in female BDF1 mouse allografted with mouse P388 cells assessed as animal survival at 25 mg/kg, ip administered daily for 9 days as Klucel suspension starting 24 hrs after tumor inoculation; type: organism-based; set-up: dose 25 mg/kg, route intraperitoneal; settings: in vivo; summary of the method: as §5
P388 [23] = assay: Antitumor activity against mouse P388 cells allografted in female BDF1 mouse assessed as disease cures by measuring 30-days host survival at 25 mg/kg, ip administered daily for 9 days as Klucel suspension starting 24 hrs after tumor inoculation relative to control; type: functional; settings: route intraperitoneal; summary of the method: as §1
P388 [24] = assay: Antitumor activity against mouse P388 cells allografted in female BDF1 mouse assessed as disease cures by measuring 30-days host survival at 12.5 mg/kg, ip administered daily for 9 days as Klucel suspension starting 24 hrs after tumor inoculation relative to control; type: functional; settings: route intraperitoneal; summary of the method: as §1
Mus musculus [25] = assay: Toxicity in female BDF1 mouse allografted with mouse P388 cells assessed as animal survival at 12.5 mg/kg, ip administered daily for 9 days as Klucel suspension starting 24 hrs after tumor inoculation; type: organism-based; set-up: dose 12.5 mg/kg, route intraperitoneal; settings: in vivo; summary of the method: as §5

Row | Structure (SMILES) | T/C (P388 [1]) [%] | Activity (Mus musculus [2]) | Activity (P388 [3]) [g] | T/C (P388 [4]) [%] | Activity (Mus musculus [5]) | Activity (L1210 [6]) [g] | Activity (P388 [7]) [g] | Activity (Mus musculus [8]) | EC50 [9] [µg/mL] | Activity (P388 [10]) [g] | Activity (Mus musculus [11]) | T/C (L1210 [12]) [%] | Activity (L1210 [13]) [g] | T/C (P388 [14]) [%] | T/C (L1210 [15]) [%] | Activity (L1210 [16]) [g] | Activity (Mus musculus [17]) | Activity (Mus musculus [18]) | T/C (L1210 [21]) [%] | other results
1 | OCc1c(CO)c(C(F)(F)F)n2c1CCC2 | 108 | Non-toxic | 1.1 | 104 | Non-toxic | -1.1 | 0.6 | Non-toxic | 25 (≈ 106 µM) | 2.1 | Toxic | 104 | -0.3 | 104 | 107 | -2.8 | – | – | – | –
2 | CC(=O)OCc1c(COC(C)=O)c(-c2ccc(Cl)c(Cl)c2)n2c1CCC2 | 127 | Non-toxic | -3 | 141 | Non-toxic | -2.2 | -1 | Non-toxic | > 100 | -0.7 | Non-toxic | 104 | -1.1 | 122 | 100 | -3.3 | Non-toxic | Non-toxic | 100 | Activity (P388 [19]): 1.2 g; Activity (P388 [20]): 1.2 g; Activity (Mus musculus [22]): Non-toxic; T/C (P388 [23]): 125%; T/C (P388 [24]): 114%; Activity (Mus musculus [25]): Non-toxic
3 | CNC(=O)OCc1c(COC(=O)NC)c(-c2ccccc2)n2c1CCC2 | 59 | Non-toxic | -3.5 | 124 | Non-toxic | -1.5 | -1.8 | Non-toxic | 22 (≈ 61.6 µM) | -2.1 | Non-toxic | 104 | -2.6 | 124 | 104 | -3.1 | Non-toxic | Non-toxic | 110 | –
4 | CNC(=O)OCc1c(COC(=O)NC)c(C(F)(F)F)n2c1CCC2 | 82 | Non-toxic | -1.5 | 117 | Non-toxic | -0.8 | -0.4 | Non-toxic | 2.5 (≈ 7.16 µM) | 1.4 | Non-toxic | 100 | -0.1 | 116 | 104 | -0.2 | – | Non-toxic | 98 | –
5 | CC(=O)OCc1c(COC(C)=O)c(C(F)(F)F)n2c1CCC2 | 104 | Non-toxic | 1.1 | 90 | Non-toxic | -0.6 | 1.8 | Non-toxic | 2.4 (≈ 7.52 µM) | 2.1 | Non-toxic | 100 | -1 | 93 | 107 | -0.8 | Non-toxic | Non-toxic | 98 | –

— ChEMBL document CHEMBL3244396, “Synthesis and antileukemic activity of 5-substituted 2,3-dihydro-6,7-bis(hydroxymethyl)-1H-pyrrolizine diesters” (J Med Chem, 1977)
